Test results taken from ChEMBL document CHEMBL3774372, “Design, physico-chemical properties and biological evaluation of some new N-[(phenoxy)alkyl]- and N-{2-[2-(phenoxy)ethoxy]ethyl}aminoalkanols as anticonvulsant agents” (Bioorg Med Chem, 2016).
Activity calls are given as the source filed them. The rule behind the calls is not given here.

Tests used:
Rattus norvegicus [1] = experiment: Anticonvulsant activity in rat assessed as protection against maximal electric shock-induced seizures at 30 mg/kg, po measured after 1 hr; type: functional, organism-based
Summary of the method: (§1)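 Rats dosed ip or orally as 0.5% methylcellulose suspension; maximal electroshock at listed time. Protection = abolition of hindlimb tonic extension; 4 rats per group, scored protected/tested.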

Mus musculus [2] = experiment: Anticonvulsant activity in mouse assessed as protection against 6 Hz psychomotor seizure at 20 mg/kg, ip after 0.5 hrs; type: functional, organism-based
Summary of the method: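 Suspension in 0.5% methylcellulose given ip to mice; corneal stimulation with 0.2 ms monopolar rectangular pulses at 6 Hz for 3 s from a constant current device, mice restrained then released to observation cage. Protected if normal exploratory behaviour resumed within 10 s of stimulation. Scored as protected/tested, 4 mice per group.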

Rattus norvegicus [3] = experiment: Anticonvulsant activity in rat assessed as protection against maximal electric shock-induced seizures at 30 mg/kg, ip measured after 4 hrs; type: functional, organism-based; summary of the method: as §1
[4] = target: Small conductance calcium-activated potassium channel (Rattus norvegicus) (UniProt P70604+P70606+P70605); experiment: Displacement of [125I]apamin from rat cerebral cortex small conductance calcium-activated potassium channel at 10^-5 M; type: tissue-based
Summary of the method: (§2)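 Radioligand binding screen run at a single test concentration of 10^-5 M. Each target used its stated receptor source (human recombinant CHO or HEK-293 cells, endogenous cell lines, or rat tissue membranes) with the listed radioligand.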

Rattus norvegicus [5] = experiment: Anticonvulsant activity in pilocarpine-induced status epilepticus Sprague-Dawley rat model at 100 mg/kg, ip after 2 hrs during post stage 3 seizure; type: functional, organism-based
Summary of the method: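 Rats given pilocarpine 50 mg/kg ip and observed to first convulsive seizure (Racine stage 3–5, time zero); test drug then given ip in 0.5% methylcellulose. Efficacy = halting further stage 3–5 convulsive seizures; scored protected/tested, time after first stage 3 seizure.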

[6] = target: Neurotensin receptor type 1 (Homo sapiens) (UniProt P30989); experiment: Displacement of [125I]Tyr3-neurotensin from human recombinant NT1 receptor expressed in CHO cells at 10^-5 M; type: cell-based; summary of the method: as §2
[7] = Ratio of drug level in brain to plasma in CD1 mouse at 1 mg/kg, iv administered as single dose measured after 120 mins by LC/ESI-MS/MS analysis; type: ADME, organism-based; conditions: brain and plasma, read-out: BPR
Mus musculus [8] = experiment: Anticonvulsant activity in ip dosed mouse assessed as protection against subcutaneous pentylenetetrazol-induced seizures measured after […]; type: functional
[9] = Neurotoxicity in ip dosed mouse after […] by rotarod test; type: toxicity, organism-based; conditions: in vivo
Rattus norvegicus [10] = experiment: Toxicity in pilocarpine-induced status epilepticus Sprague-Dawley rat model assessed as average weight change at 100 mg/kg, ip measured 24 hrs post first stage 3 seizure; type: organism-based; conditions: in vivo
Vibrio harveyi = experiment: Antimutagenic activity against Vibrio harveyi BB7X assessed as inhibition of NQNO-induced mutagenicity after 48 hrs; type: functional
Summary of the method: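 V. harveyi cultures grown exponentially to A600 0.1 at 30 °C, exposed to test compound for 15 min, then to NQNO, and grown on to A600 0.3–0.4. 5 × 10⁶ cells plated on BOSS agar with neomycin (100, final). Neomycin-resistant colonies counted after 48 h at 30 °C. Result given as % inhibition of NQNO mutagenicity; three independent repeats.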

[11] = Retention time of the compound in mouse liver microsomes at 20 uM preincubated for 15 mins followed by addition of NADPH-regenerating system measured after 5 to 90 mins by […] analysis; type: ADME
Summary of the method: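 Mouse liver microsomes (0.4 mg/mL) with test compound (20 µM) in 100 mM potassium phosphate, pH 7.4, were preincubated 15 min at 37 °C. An NADPH-regenerating system was then added and incubation ran 5–90 min at 37 °C. Levallorphan (20 µM) served as internal standard, and reactions were quenched with perchloric acid. The supernatant was analysed by UPLC/MS. Duplicate incubations.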

[12] = Ratio of drug level in brain to plasma in CD1 mouse at 1 mg/kg, iv administered as single dose measured after 15 mins by LC/ESI-MS/MS analysis; type: ADME, organism-based; conditions: brain and plasma, read-out: BPR
[13] = Half life in CD1 mouse plasma at 1 mg/kg, iv measured up to 240 mins by LC/ESI-MS/MS analysis; type: ADME, organism-based
Summary of the method: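 Male CD1 mice, fasted overnight, were dosed iv at 1 mg/kg. Under ketamine/xylazine, blood was collected at 0, 5, 15, 30, 60, 120 and 240 min, one sample per animal, four mice per time point. Plasma concentrations were measured by LC/ESI-MS/MS. Terminal t1/2 was taken as 0.693/kz, with kz from log-linear regression, using non-compartmental analysis.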

Mus musculus [14] = experiment: Volume of distribution in steady state in CD1 mouse plasma at 1 mg/kg, iv measured up to 240 mins by LC/ESI-MS/MS analysis; type: ADME, organism-based; conditions: in vivo, 4 h
Mus musculus [15] = experiment: AUC (0 to infinity) in CD1 mouse plasma at 12.92 mg/kg, ig measured up to 240 mins by LC/ESI-MS/MS analysis; type: ADME, organism-based; set-up: dose 12.92 mg/kg, time infinity, route […]; conditions: in vivo, po, 4 h
[16] = Absolute bioavailability in CD1 mouse plasma at 12.92 mg/kg, ig measured up to 240 mins by LC/ESI-MS/MS analysis; type: ADME, organism-based; conditions: po
Mus musculus [17] = experiment: Tmax in CD1 mouse plasma at 12.92 mg/kg, ip measured up to 240 mins by LC/ESI-MS/MS analysis; type: ADME, organism-based; conditions: in vivo, 4 h
Mus musculus [18] = experiment: AUMC (0 to infinity) in CD1 mouse plasma at 12.92 mg/kg, ip measured up to 240 mins by LC/ESI-MS/MS analysis; type: ADME, organism-based; conditions: in vivo, 4 h
[19] = AUC (0 to infinity) in CD1 mouse brain at 1 mg/kg, iv measured up to 240 mins by LC/ESI-MS/MS analysis; type: ADME, organism-based; set-up: dose 1 mg/kg, route intravenous, time infinity
[20] = Cmax in CD1 mouse brain at 1 mg/kg, iv measured up to 240 mins by LC/ESI-MS/MS analysis; type: ADME, organism-based; set-up: dose 1 mg/kg, route intravenous
[21] = AUC (0 to infinity) in CD1 mouse brain at 12.92 mg/kg, ig measured up to 240 mins by LC/ESI-MS/MS analysis; type: ADME, organism-based; set-up: dose 12.92 mg/kg, route […], time infinity; conditions: po
[22] = Cmax in CD1 mouse brain at 12.92 mg/kg, ig measured up to 240 mins by LC/ESI-MS/MS analysis; type: ADME, organism-based; set-up: dose 12.92 mg/kg, route […]; conditions: po
[23] = Tmax in CD1 mouse brain at 12.92 mg/kg, ig measured up to 240 mins by LC/ESI-MS/MS analysis; type: ADME, organism-based; conditions: po
[24] = Ratio of drug level in brain to plasma in CD1 mouse at 1 mg/kg, iv administered as single dose measured after 5 mins by LC/ESI-MS/MS analysis; type: ADME, organism-based; conditions: brain and plasma, read-out: BPR
[25] = Ratio of drug level in brain to plasma in CD1 mouse at 12.92 mg/kg, ig administered as single dose measured after 5 mins by LC/ESI-MS/MS analysis; type: ADME, organism-based; conditions: brain and plasma, po, read-out: BPR
[26] = Ratio of drug level in brain to plasma in CD1 mouse at 12.92 mg/kg, ip administered as single dose measured after 5 mins by LC/ESI-MS/MS analysis; type: ADME, organism-based; conditions: brain and plasma, read-out: BPR
[27] = Ratio of drug level in brain to plasma in CD1 mouse at 12.92 mg/kg, ig administered as single dose measured after 60 mins by LC/ESI-MS/MS analysis; type: ADME, organism-based; conditions: brain and plasma, po, read-out: BPR
in vitro = conditions: mouse, liver microsomes

Chain of Neurotensin receptor type 1 (Homo sapiens) (P30989 whole entry): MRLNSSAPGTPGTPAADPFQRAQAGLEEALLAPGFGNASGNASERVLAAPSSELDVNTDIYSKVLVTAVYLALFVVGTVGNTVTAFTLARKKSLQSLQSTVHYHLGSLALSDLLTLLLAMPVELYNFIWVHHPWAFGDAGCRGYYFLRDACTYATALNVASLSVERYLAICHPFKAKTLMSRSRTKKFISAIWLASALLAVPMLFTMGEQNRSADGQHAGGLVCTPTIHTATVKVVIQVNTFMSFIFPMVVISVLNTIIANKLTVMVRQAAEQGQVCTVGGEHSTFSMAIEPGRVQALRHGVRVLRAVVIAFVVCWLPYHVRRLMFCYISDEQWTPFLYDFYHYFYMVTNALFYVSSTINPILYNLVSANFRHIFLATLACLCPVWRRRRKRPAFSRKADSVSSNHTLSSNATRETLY

Cc1cccc(C)c1OCCOCCN[C@@H](C)CO
Activity (Rattus norvegicus [1]): inactive
Activity (Mus musculus [2]): inactive
Activity (Rattus norvegicus [3]): inactive
inhibition [4]: -0.9%

Cc1cccc(C)c1OCCOCCN[C@H](C)CO
Activity (Rattus norvegicus [5]): inactive
inhibition [6]: -4.2%

Cc1cccc(C)c1OCCOCCN[C@H](C)CO.Cl
Kp at 2 h [7]: 6.66
ED50 (Mus musculus [8]): > 45 mg/kg
TD50 at […] [9]: 33.3 mg/kg
Activity (Rattus norvegicus [10]): 17.5 g
inhibition (INH) (Vibrio harveyi): 7%
Retention_time [11]: 3.81 min
Kp at […] [12]: 5.36
half-life [13]: 51.5 min
Vdss (Mus musculus [14]): 0.8997 L/kg
AUC (Mus musculus [15]): 0.396 µg·h/mL
bioavailability [16]: 2.98%
Tmax (Mus musculus [17]): 5 min
AUMC (Mus musculus [18]): 1280 ng·h²/mL
AUC(0-inf) [19]: 5.15 µg·h/mL
Cmax [20]: 11500 ng/mL
AUC(0-inf) [21]: 1220 µg·h/mL
Cmax [22]: 1640 ng/mL
Tmax [23]: 5 min
Kp at 5 min [24]: 5.27
Kp at 5 min [25]: 1.73
Kp at 5 min [26]: 1.13
Kp at 1 h [27]: 5.95
half-life at 20 µM (in vitro): 37 min
